Reference: ChEMBL document CHEMBL1138547, “Synthesis, biological evaluation and 2D-QSAR analysis of benzoxazoles as antimicrobial agents” (2009)
Converted amounts (≈) assume the structure as drawn.

What was measured:
Assay type in all cases: functional
Bacillus subtilis [1] = experiment: Antimicrobial activity against Bacillus subtilis ATCC 6633 after 24 hrs
In short: (§1)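 MIC by twofold serial dilution in Mueller-Hinton broth (MHB); MHB also used to dilute the bacterial suspension. Wells held 10^3 cfu/ml bacteria after inoculation. Controls: 80% DMSO, 20% EtOH, methanol, DMSO, PBS, organism alone and medium alone. Triplicate in each run. MIC taken as the lowest concentration completely inhibiting macroscopic growth.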

Klebsiella pneumoniae [2] = experiment: Antimicrobial activity against Klebsiella pneumoniae RSHM 574 after 24 hrs; in short: as §1
Staphylococcus aureus [3] = experiment: Antimicrobial activity against Staphylococcus aureus ATCC 25923 after 24 hrs
In short: (§2)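 Twofold serial broth dilution in Mueller-Hinton broth. MHB was used both to dilute the bacterial suspension and for the twofold compound dilutions, giving 10^3 cfu/ml bacteria per well after inoculation. Solvent, medium and organism-only wells served as controls. Each organism was run in triplicate.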

Candida albicans [4] = experiment: Antimicrobial activity against multidrug-resistant Candida albicans isolates after 24 to 48 hrs
In short: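 Yeast broth microdilution following CLSI M27-A, with Sabouraud dextrose medium noted for antifungal assays. Fresh cultures at McFarland 0.5 (10^6 cfu/ml) were diluted to 10^4 cfu/ml and inoculated into twofold compound dilutions. Trays were incubated at 35 °C in a humid chamber and read at 48 h, in triplicate. MIC was the lowest concentration giving complete macroscopic growth inhibition.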

Escherichia coli [5] = experiment: Antimicrobial activity against multidrug-resistant Escherichia coli after 24 hrs; in short: as §2
Candida albicans [6] = experiment: Antimicrobial activity against Candida albicans ATCC 10231 after 24 to 48 hrs
In short: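 Twofold serial dilution following CLSI M27-A. Yeast suspension made at 10^4 cfu/ml by diluting a fresh culture at McFarland 0.5 (10^6 cfu/ml). Inoculated into the diluted compound, incubated at 35 °C in a humid chamber, read after 48 h. Triplicate in each run. MIC is the lowest concentration completely inhibiting macroscopic growth.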

Escherichia coli [7] = experiment: Antimicrobial activity against Escherichia coli ATCC 25922 after 24 hrs; in short: as §1
Klebsiella pneumoniae [8] = experiment: Antimicrobial activity against multidrug-resistant Klebsiella pneumoniae after 24 hrs; in short: as §2
Pseudomonas aeruginosa = experiment: Antimicrobial activity against Pseudomonas aeruginosa ATCC […] after 24 hrs; in short: as §1
Staphylococcus aureus [9] = experiment: Antimicrobial activity against multidrug-resistant Staphylococcus aureus after 24 hrs; in short: as §2
Bacillus subtilis [10] = experiment: Antimicrobial activity against ceftriazone-resistant Bacillus subtilis after 24 hrs; in short: as §2
[11] = Bacillus subtilis, ATCC 6633, 24 h

O=[N+]([O-])c1ccc2nc(-c3ccccc3)oc2c1
log(1/C) (Bacillus subtilis [1]): 3.983 | MIC (Bacillus subtilis [1]; [11]): 25 µg/mL (≈ 104 µM) | MIC (Klebsiella pneumoniae [2]; RSHM 574, 24 h): 50 µg/mL (≈ 208 µM) | MIC (Staphylococcus aureus [3]; ATCC 25923, 24 h): 200 µg/mL (≈ 833 µM) | MIC (Candida albicans [4]): 50 µg/mL (≈ 208 µM) | MIC (Escherichia coli [5]): 25 µg/mL (≈ 104 µM) | MIC (Candida albicans [6]): 100 µg/mL (≈ 416 µM) | MIC (Escherichia coli [7]; ATCC 25922, 24 h): 50 µg/mL (≈ 208 µM) | MIC (Klebsiella pneumoniae [8]): 100 µg/mL (≈ 416 µM) | MIC (Pseudomonas aeruginosa): 50 µg/mL (≈ 208 µM) | MIC (Staphylococcus aureus [9]): 100 µg/mL (≈ 416 µM) | MIC (Bacillus subtilis [10]): 25 µg/mL (≈ 104 µM)

Cc1ccc(Cc2nc3cc(N)ccc3o2)cc1
log(1/C) (Bacillus subtilis [1]): 4.28 | MIC (Bacillus subtilis [1]; [11]): 12.5 µg/mL (≈ 52.5 µM) | MIC (Klebsiella pneumoniae [2]; RSHM 574, 24 h): 50 µg/mL (≈ 210 µM) | MIC (Staphylococcus aureus [3]; ATCC 25923, 24 h): 100 µg/mL (≈ 420 µM) | MIC (Candida albicans [4]): 50 µg/mL (≈ 210 µM) | MIC (Escherichia coli [5]): 50 µg/mL (≈ 210 µM) | MIC (Candida albicans [6]): 100 µg/mL (≈ 420 µM) | MIC (Escherichia coli [7]; ATCC 25922, 24 h): 50 µg/mL (≈ 210 µM) | MIC (Klebsiella pneumoniae [8]): 100 µg/mL (≈ 420 µM) | MIC (Pseudomonas aeruginosa): 50 µg/mL (≈ 210 µM) | MIC (Staphylococcus aureus [9]): 100 µg/mL (≈ 420 µM) | MIC (Bacillus subtilis [10]): 25 µg/mL (≈ 105 µM)

O=[N+]([O-])c1ccc2nc(-c3ccc(F)cc3)oc2c1
log(1/C) (Bacillus subtilis [1]): 3.713 | MIC (Bacillus subtilis [1]; [11]): 50 µg/mL (≈ 194 µM) | MIC (Klebsiella pneumoniae [2]; RSHM 574, 24 h): 50 µg/mL (≈ 194 µM) | MIC (Staphylococcus aureus [3]; ATCC 25923, 24 h): 100 µg/mL (≈ 387 µM) | MIC (Candida albicans [4]): 100 µg/mL (≈ 387 µM) | MIC (Escherichia coli [5]): 100 µg/mL (≈ 387 µM) | MIC (Candida albicans [6]): 50 µg/mL (≈ 194 µM) | MIC (Escherichia coli [7]; ATCC 25922, 24 h): 50 µg/mL (≈ 194 µM) | MIC (Klebsiella pneumoniae [8]): 100 µg/mL (≈ 387 µM) | MIC (Pseudomonas aeruginosa): 50 µg/mL (≈ 194 µM) | MIC (Staphylococcus aureus [9]): 100 µg/mL (≈ 387 µM) | MIC (Bacillus subtilis [10]): 25 µg/mL (≈ 96.8 µM)

OC(Cn1cncn1)(Cn1cncn1)c1ccc(F)cc1F [FLUCONAZOLE]
MIC (Candida albicans [4]): 64 µg/mL (≈ 209 µM) | MIC (Candida albicans [6]): 1 µg/mL (≈ 3.27 µM)

CC1COc2c(N3CCN(C)CC3)c(F)cc3c(=O)c(C(=O)O)cn1c23 (centres undefined) [OFLOXACIN]
MIC (Bacillus subtilis [1]; [11]): 0.125 µg/mL (≈ 0.346 µM) | MIC (Klebsiella pneumoniae [2]; RSHM 574, 24 h): 0.25 µg/mL (≈ 0.692 µM) | MIC (Staphylococcus aureus [3]; ATCC 25923, 24 h): 0.25 µg/mL (≈ 0.692 µM) | MIC (Escherichia coli [5]): 32 µg/mL (≈ 88.6 µM) | MIC (Escherichia coli [7]; ATCC 25922, 24 h): 0.125 µg/mL (≈ 0.346 µM) | MIC (Klebsiella pneumoniae [8]): 64 µg/mL (≈ 177 µM) | MIC (Pseudomonas aeruginosa): 8 µg/mL (≈ 22.1 µM) | MIC (Staphylococcus aureus [9]): 2 µg/mL (≈ 5.53 µM) | MIC (Bacillus subtilis [10]): 32 µg/mL (≈ 88.6 µM)

Cc1ccc2oc(-c3ccc([N+](=O)[O-])cc3)nc2c1
log(1/C) (Bacillus subtilis [1]): 4.609 | MIC (Bacillus subtilis [1]; [11]): 6.25 µg/mL (≈ 24.6 µM)

O=[N+]([O-])c1ccc2oc(-c3ccccc3)nc2c1
log(1/C) (Bacillus subtilis [1]): 4.284 | MIC (Bacillus subtilis [1]; [11]): 12.5 µg/mL (≈ 52 µM) | MIC (Klebsiella pneumoniae [2]; RSHM 574, 24 h): 50 µg/mL (≈ 208 µM) | MIC (Staphylococcus aureus [3]; ATCC 25923, 24 h): 200 µg/mL (≈ 833 µM) | MIC (Candida albicans [4]): 50 µg/mL (≈ 208 µM) | MIC (Escherichia coli [5]): 50 µg/mL (≈ 208 µM) | MIC (Candida albicans [6]): 100 µg/mL (≈ 416 µM) | MIC (Escherichia coli [7]; ATCC 25922, 24 h): 50 µg/mL (≈ 208 µM) | MIC (Klebsiella pneumoniae [8]): 100 µg/mL (≈ 416 µM) | MIC (Pseudomonas aeruginosa): 25 µg/mL (≈ 104 µM) | MIC (Staphylococcus aureus [9]): 400 µg/mL (≈ 1670 µM) | MIC (Bacillus subtilis [10]): 25 µg/mL (≈ 104 µM)

CO[C@H]1/C=C/O[C@@]2(C)Oc3c(C)c(O)c4c(O)c(c(/C=N/N5CCN(C)CC5)c(O)c4c3C2=O)NC(=O)/C(C)=C\C=C\[C@H](C)[C@H](O)[C@@H](C)[C@@H](O)[C@@H](C)[C@H](OC(C)=O)[C@@H]1C [RIFAMPIN]
MIC (Klebsiella pneumoniae [2]; RSHM 574, 24 h): 16 µg/mL (≈ 19.4 µM) | MIC (Staphylococcus aureus [3]; ATCC 25923, 24 h): 0.5 µg/mL (≈ 0.608 µM) | MIC (Escherichia coli [5]): 64 µg/mL (≈ 77.8 µM) | MIC (Escherichia coli [7]; ATCC 25922, 24 h): 8 µg/mL (≈ 9.72 µM) | MIC (Klebsiella pneumoniae [8]): 256 µg/mL (≈ 311 µM) | MIC (Pseudomonas aeruginosa): 32 µg/mL (≈ 38.9 µM) | MIC (Staphylococcus aureus [9]): 8 µg/mL (≈ 9.72 µM) | MIC (Bacillus subtilis [10]): 256 µg/mL (≈ 311 µM)

GENTAMICIN SULFATE
MIC (Bacillus subtilis [1]): 1 µg/mL | MIC (Klebsiella pneumoniae [2]): 8 µg/mL | MIC (Staphylococcus aureus [3]): 0.06 µg/mL | MIC (Escherichia coli [5]): 1 µg/mL | MIC (Escherichia coli [7]): 0.5 µg/mL | MIC (Klebsiella pneumoniae [8]): 64 µg/mL | MIC (Pseudomonas aeruginosa): 2 µg/mL | MIC (Staphylococcus aureus [9]): 1020 µg/mL | MIC (Bacillus subtilis [10]): 512 µg/mL

Cc1ccc(-c2nc3cc(C)ccc3o2)c(C)c1
log(1/C) (Bacillus subtilis [1]): 3.977
